Laboratory results: ChEMBL document CHEMBL4196158, “New Class of Selective Estrogen Receptor Degraders (SERDs): Expanding the Toolbox of PROTAC Degrons” (ACS Med Chem Lett, 2018)
Calls of active or inactive are those of the source. The rule behind the calls is not given here.

Assays:
MCF7 [1] = experiment: Antiproliferative activity against human MCF7 cells after 6 days by MTT assay; details: MCF7, 144 h
[2] = biological target: T1, Estrogen receptor (Homo sapiens) (UniProt P03372); experiment: Displacement of [3H]estradiol from human full length ERalpha after 18 to 24 hrs by scintillation counting method
T1 sequence (whole entry): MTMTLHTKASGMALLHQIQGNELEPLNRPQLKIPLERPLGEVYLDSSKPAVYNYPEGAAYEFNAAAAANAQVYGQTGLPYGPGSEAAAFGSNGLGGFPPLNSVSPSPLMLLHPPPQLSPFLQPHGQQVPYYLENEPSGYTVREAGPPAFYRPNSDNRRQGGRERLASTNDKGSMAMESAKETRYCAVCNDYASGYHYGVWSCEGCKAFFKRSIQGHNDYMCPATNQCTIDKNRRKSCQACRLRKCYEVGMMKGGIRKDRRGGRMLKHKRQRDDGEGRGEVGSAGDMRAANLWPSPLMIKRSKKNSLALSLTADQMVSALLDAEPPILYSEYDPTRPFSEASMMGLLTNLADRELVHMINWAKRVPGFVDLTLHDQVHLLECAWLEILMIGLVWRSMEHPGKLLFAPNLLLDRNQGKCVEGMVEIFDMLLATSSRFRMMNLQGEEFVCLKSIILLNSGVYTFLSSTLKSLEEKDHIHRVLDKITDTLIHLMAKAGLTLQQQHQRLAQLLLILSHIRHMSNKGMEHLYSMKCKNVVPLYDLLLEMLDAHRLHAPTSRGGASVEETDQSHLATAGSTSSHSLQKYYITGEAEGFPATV

[3] = Proteolysis targeting chimera activity in human MCF7 cells assessed as induction of E3 ubiquitin ligase-mediated ERalpha degradation by proteasome after 24 hrs by in-cell Western assay; assay type: cell-based; details: MCF7, 24 h
How it was run: (§1)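 MCF-7 cells in stripped medium were dosed across a concentration range (log ~10^-11 to 10^-5 M) for 24 h, and ERα was quantified by in-cell Western. Average ± SEM of 4 measurements, n = 3 unless noted. IC50 derived from the dose-response curve. Efficacy is the ERα level at the highest dose, as % of vehicle control.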

MCF7 [4] = experiment: Proteolysis targeting chimera activity in human MCF7 cells assessed as induction of E3 ubiquitin ligase-mediated ERalpha level after 24 hrs by in-cell Western assay relative to control; assay type: cell-based; design: concentration or dose not given beside the values
How it was run: as §1

MCF7 [5] = experiment: Antiproliferative activity against human MCF7 cells assessed as cell proliferation after 6 days by MTT assay relative to control; assay type: functional; design: concentration or dose not given beside the values
How it was run: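 MCF-7 cells kept in complete medium, dosed across a concentration range (log scale ~10^-11 to 10^-5 M) for 6 days; cell density read by MTT. Average ± SEM of 4 measurements, n = 3 unless noted. IC50 taken from dose-response. Efficacy given as relative proliferation rate at highest dose versus vehicle, with the fulvestrant level set to zero.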

[6] = biological target: T1, Estrogen receptor (Homo sapiens); experiment: Antagonist activity at ERalpha in human […] assessed as inhibition of estradiol-induced PgR gene expression level at 3 uM after 24 hrs by qRT-PCR method; assay type: cell-based
How it was run: (§2)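 MCF-7 cells exposed 24 h to 3 µM compound with or without 1 nM estradiol (E2); transcript levels of PgR, pS2 and GREB1 quantified by qRT-PCR.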

[7] = biological target: T1, Estrogen receptor (Homo sapiens); experiment: Antagonist activity at ERalpha in human […] assessed as inhibition of estradiol-induced GREB1 gene expression level at 3 uM after 24 hrs by qRT-PCR method; assay type: cell-based
How it was run: as §2

[8] = biological target: T1, Estrogen receptor (Homo sapiens); experiment: Antagonist activity at ERalpha in human […] assessed as inhibition of estradiol-induced pS2 gene expression level at 3 uM after 24 hrs by qRT-PCR method; assay type: cell-based
How it was run: as §2

MCF7 [9] = experiment: Proteolysis targeting chimera activity in human MCF7 cells assessed as induction of E3 ubiquitin ligase-mediated ERalpha level after 24 hrs by in presence of proteasome inhibitor MG132 by in-cell Western assay; assay type: cell-based

Row | Structure (SMILES) | IC50 (MCF7 [1]) [nM] | RBA [2] [%] | IC50 [3] [nM] | Activity (MCF7 [4]) [%] | Activity (MCF7 [5]) [%] | inhibition [6] | inhibition [7] | inhibition [8] | Activity (MCF7 [9])
1 | O=C(NCCCCOc1ccc(C(=C2C3CC4CC(C3)CC2C4)c2ccc(O)cc2)cc1)C12CC3CC(CC1C3)C2 | 12 | 17 | 2 | 71 | 42 |  |  |  | 
2 | CC(C)(C)OC(=O)N[C@@H](Cc1ccccc1)C(=O)NCCCCOc1ccc(C(=C2C3CC4CC(C3)CC2C4)c2ccc(O)cc2)cc1 | 7 | 14 | 307 | 71 | 25 |  |  |  | 
3 | CC(C)(C)OC(=O)N[C@@H](Cc1c[nH]c2ccccc12)C(=O)NCCCCOc1ccc(C(=C2C3CC4CC(C3)CC2C4)c2ccc(O)cc2)cc1 | 16 | 20 | 0.5 | 45 | 16 | Active | Active | Active | 
4 | C[C@]12CC[C@@H]3c4ccc(O)cc4C[C@@H](CCCCCCCCC[S+]([O-])CCCC(F)(F)C(F)(F)F)[C@H]3[C@@H]1CC[C@@H]2O (stereo partly specified) [FULVESTRANT] | < 0.1 | 61 | < 0.1 | 9 | 0 |  |  |  | 
5 | O=C(NCCCCOc1ccc(C(=C2C3CC4CC(C3)CC2C4)c2ccc(O)cc2)cc1)C1CCC(F)(F)CC1 | 4 | 30 |  | 67 | 20 |  |  |  | 
6 | CC12CC3CC(C)(C1)CC(C(=O)NCCCCOc1ccc(C(=C4C5CC6CC(C5)CC4C6)c4ccc(O)cc4)cc1)(C3)C2 | 5 | 6 | 10 | 42 | 57 |  |  |  | 
7 | O=C(NCCOc1ccc(C(=C2C3CC4CC(C3)CC2C4)c2ccc(O)cc2)cc1)C12CC3CC(CC(C3)C1)C2 | 17 | 21 |  | 76 | 16 |  |  |  | 
8 | O=C(NCCCCOc1ccc(C(=C2C3CC4CC(C3)CC2C4)c2ccc(O)cc2)cc1)[C@H]1CC[C@H](C(F)(F)F)CC1 | 0.5 | 10 | 2 | 31 | 13 | Active | Active | Active | 
9 | O=C(NCCCCOc1ccc(C(=C2C3CC4CC(C3)CC2C4)c2ccc(O)cc2)cc1)[C@@H]1C[C@@H]2C=C[C@H]1C2 | 9 | 37 | 0.5 | 53 | 42 |  |  |  | 
10 | O=C(NCCCCOc1ccc(C(=C2C3CC4CC(C3)CC2C4)c2ccc(O)cc2)cc1)C12CC3CC(CC(C3)C1)C2 | 13 | 11 | 6 | 51 | 13 |  |  |  | 
11 | O=C(NCCCCOc1ccc(C(=C2C3CC4CC(C3)CC2C4)c2ccc(O)cc2)cc1)C1CCCCC1 | 0.6 | 28 | 0.4 | 35 | 13 |  |  |  | inactive
12 | O=C(NCCCOc1ccc(C(=C2C3CC4CC(C3)CC2C4)c2ccc(O)cc2)cc1)C12CC3CC(CC(C3)C1)C2 | 9 | 26 | 3 | 42 | 13 | Active | Active | Active | 
13 | O=C(NCCCCOc1ccc(C(=C2C3CC4CC(C3)CC2C4)c2ccc(O)cc2)cc1)C1CCC1 | 3 | 70 |  | 69 | 15 |  |  |  | 
14 | O=C(NCCCCOc1ccc(C(=C2C3CC4CC(C3)CC2C4)c2ccc(O)cc2)cc1)C1CCCCCC1 | 5 | 30 |  | 76 | 15 |  |  |  | 
15 | CC(C)C[C@H](NC(=O)OC(C)(C)C)C(=O)NCCCCOc1ccc(C(=C2C3CC4CC(C3)CC2C4)c2ccc(O)cc2)cc1 | 36 | 14 | 636 | 56 | 20 |  |  |  | 
